pIC50, pKi: −log10 of the molar value.

Consider nine compounds from ChEMBL document CHEMBL1144424, “Synthesis and biological evaluation of 14-alkoxymorphinans. 22.(1) Influence of the 14-alkoxy group and the substitution in position 5 in 14-alkoxymorphinan-6-ones on in vitro and in vivo activities” (J Med Chem, 2005).

Test [1] is filed under the species Mus musculus. Kind of test: Ratios of colonic bead expulsion to that of antinociceptive potencie by hotplate test in mice. Type of test: functional.
The target in test [2] is Mu-type opioid receptor (Rattus norvegicus, UniProt P33535). Kind of test: Inhibition of [3H]DAMGO binding to opioid receptor mu from rat brain membranes. The format is cell membranes, Membrane. An outline of the steps: (§1)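 Sprague-Dawley rat brain membranes (0.3-0.5 mg protein) in 50 mM Tris-HCl incubated with 0.5 nM [3H]DAMGO or [3H][Ile5,6]deltorphin II, 45 min at 35 °C. GF/C filtration, ice-cold Tris-HCl washes; nonspecific binding with 10 µM naloxone. Duplicates, 3-4 independent experiments; Ki as mean ± SEM.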
Chain of Mu-type opioid receptor (Rattus norvegicus, UniProt P33535) (P33535 whole entry): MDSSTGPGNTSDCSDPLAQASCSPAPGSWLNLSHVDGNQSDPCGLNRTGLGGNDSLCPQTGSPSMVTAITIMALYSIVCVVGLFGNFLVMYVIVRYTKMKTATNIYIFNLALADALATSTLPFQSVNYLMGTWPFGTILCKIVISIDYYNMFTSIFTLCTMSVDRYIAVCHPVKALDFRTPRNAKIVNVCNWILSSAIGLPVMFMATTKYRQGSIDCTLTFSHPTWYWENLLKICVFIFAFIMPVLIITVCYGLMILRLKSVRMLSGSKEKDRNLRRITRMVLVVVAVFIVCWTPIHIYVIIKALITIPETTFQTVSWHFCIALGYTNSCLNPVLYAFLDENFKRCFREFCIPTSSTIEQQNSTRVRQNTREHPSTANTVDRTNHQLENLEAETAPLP

Test [3] can be described thus: Relative agonistic activity against opioid receptor delta in mouse vas deferens and opioid receptor mu in guinea pig ileum. The format is functional.
The target of test [4] is Opioid receptors; mu & delta (Rattus norvegicus) (UniProt P33533+P33535). Kind of test: Ratio of binding affinities for opioid receptors delta and mu. The format is protein assay. Put shortly: (§2)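 Ratios of Ki values from competition binding. Rat brain membranes were used with 0.5 nM [3H]DAMGO (mu) or [3H][Ile5,6]deltorphin II (delta), 45 min at 35 °C. Guinea pig brain membranes were used with 1 nM [3H]U69,593 (kappa), 30 min at 30 °C. Nonspecific binding was defined with 10 µM naloxone.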
Chain of Opioid receptors; mu & delta (Rattus norvegicus) (P33533 whole entry, looked up): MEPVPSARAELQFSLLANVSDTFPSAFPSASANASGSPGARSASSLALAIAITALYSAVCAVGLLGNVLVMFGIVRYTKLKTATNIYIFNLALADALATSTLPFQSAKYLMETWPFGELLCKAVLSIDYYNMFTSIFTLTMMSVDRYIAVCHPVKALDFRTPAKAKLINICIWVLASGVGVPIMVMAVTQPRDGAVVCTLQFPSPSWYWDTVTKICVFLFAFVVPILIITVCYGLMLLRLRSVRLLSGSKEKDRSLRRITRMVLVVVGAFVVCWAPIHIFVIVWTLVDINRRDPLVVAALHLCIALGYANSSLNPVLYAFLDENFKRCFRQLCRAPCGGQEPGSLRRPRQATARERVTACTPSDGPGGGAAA
Chain of Opioid receptors; mu & delta (Rattus norvegicus) (P33535 whole entry, looked up): as the sequence (P33535 whole entry) above

Test [5] can be described thus: Ratio of binding affinities for opioid receptors kappa and mu. An outline of the steps:
as §2

Test [6] concerns the target Delta-type opioid receptor (Mus musculus, UniProt P32300). Kind of test: In vitro agonistic activity against opioid receptor delta of mouse vas deferens. Type of test: functional, tissue-based. An outline of the steps:
(§3)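 Field stimulation with supramaximal-voltage bipolar rectangular pulses of male guinea-pig ileum myenteric plexus longitudinal muscle and of mouse vas deferens. Inhibition of the electrically evoked twitch; IC50 values as mean ± SEM.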

For test [7], the target named is Mu-type opioid receptor (Cavia porcellus, UniProt P97266). Kind of test: In vitro agonistic activity against opioid receptor mu of guinea pig ileum. Type of test: functional, tissue-based. An outline of the steps:
as §3

Test [8] deals with Mus musculus. Description: Gastrointestinal (GI) motility was assessed by colonic bead expulsion after subcutaneous administration in mice. To be noted: sc. The format is functional.
Test [9] deals with Mus musculus. Description: Antinociceptive potencie was assessed after subcutaneous administration of compound by hotplate test (HP) in mice. The format is functional. Put shortly:
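Male CD-1 mice (20-25 g), compound in sterile Ringer's solution given sc, 10 animals per dose. Paw licking or jumping on 55 °C hot-plate; pre-drug control latency (non-responders within 3 s excluded), 12 s cutoff.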

The target in test [10] is Delta-type opioid receptor (Rattus norvegicus, UniProt P33533). Description: Inhibition of [3H][Ile5,6]deltorphin II binding to opioid receptor delta from rat brain membranes. The format is cell membranes, Membrane. An outline of the steps: as §1
Chain of Delta-type opioid receptor (Rattus norvegicus, UniProt P33533) (P33533 whole entry): as the sequence (P33533 whole entry, looked up) above
Test [11] deals with Kappa-type opioid receptor (Cavia porcellus, UniProt P41144). Kind of test: Inhibition of [3H]U-69593 binding to opioid receptor kappa from guinea pig brain membranes.
Chain of Kappa-type opioid receptor (P41144 whole entry): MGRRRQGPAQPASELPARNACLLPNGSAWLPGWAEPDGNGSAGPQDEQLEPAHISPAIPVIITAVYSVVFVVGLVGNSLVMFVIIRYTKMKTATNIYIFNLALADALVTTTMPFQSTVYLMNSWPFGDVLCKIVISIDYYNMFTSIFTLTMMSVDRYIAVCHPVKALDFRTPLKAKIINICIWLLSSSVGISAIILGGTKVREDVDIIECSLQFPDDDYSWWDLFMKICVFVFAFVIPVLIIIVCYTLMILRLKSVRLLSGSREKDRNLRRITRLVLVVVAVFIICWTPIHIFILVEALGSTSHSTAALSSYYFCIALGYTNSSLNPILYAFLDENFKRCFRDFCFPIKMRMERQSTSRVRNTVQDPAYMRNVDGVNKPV

Chain of Mu-type opioid receptor (Cavia porcellus, UniProt P97266) (P97266 whole entry): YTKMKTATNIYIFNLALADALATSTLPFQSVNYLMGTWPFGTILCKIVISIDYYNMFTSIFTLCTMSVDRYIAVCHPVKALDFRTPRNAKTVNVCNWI
Chain of Delta-type opioid receptor (Mus musculus, UniProt P32300) (P32300 whole entry): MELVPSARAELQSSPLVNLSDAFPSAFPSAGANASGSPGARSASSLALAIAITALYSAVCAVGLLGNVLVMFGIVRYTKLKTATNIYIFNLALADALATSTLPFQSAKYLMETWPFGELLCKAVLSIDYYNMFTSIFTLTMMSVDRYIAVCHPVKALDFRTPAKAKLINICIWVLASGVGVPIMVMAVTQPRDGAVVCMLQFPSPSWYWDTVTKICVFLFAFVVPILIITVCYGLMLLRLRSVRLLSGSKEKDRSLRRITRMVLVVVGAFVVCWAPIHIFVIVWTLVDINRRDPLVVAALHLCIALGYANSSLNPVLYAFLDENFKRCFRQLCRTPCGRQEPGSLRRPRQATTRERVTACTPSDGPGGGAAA

In general, pKi refers to −log10 of the Ki, conventionally taken in molar units. Low readings indicate a large Ki, high ones a small Ki. What is called pIC50 is the negative decadic logarithm of the IC50, by convention in mol/L. Lower therefore signals a large IC50. The ED50 is the dose at which the effect has come halfway, by size or by number of responders. A lower ED50 goes with greater potency. `CCO[C@@]12CCC(=O)[C@]3(C)Oc4c(O)ccc5c4[C@@]31CCN(CCc1ccccc1)[C@@H]2C5`: the figures for the Ratio (in the test filed under Mus musculus [1]; in test [3]) were 1.1 and 5.1, respectively. Besides, the negative logarithm of the Ki (pKi) on Mu-type opioid receptor [2] was 9.80; in test [10], 8.50; in test [11] it was 7.08. Further, the Selectivity in test [4] was 20; in test [5], 520. Also, the figures for the pIC50 (in [6]; at Mu-type opioid receptor [7]) were 8.01 and 8.72, respectively. Also, it took a dose of 0.121 µmol/kg to reach the 50% effect level with Mus musculus [8] (ED50). Moreover, in the test with Mus musculus [9], the AD50 was found to be 109 nmol/kg.
As to `C=CCO[C@@]12CCC(=O)[C@@H]3Oc4c(O)ccc5c4[C@@]31CCN(C)[C@@H]2C5`, the Ratio in the test listed under Mus musculus [1] is recorded as 1.1; in test [3] it was 3.6. The pKi was 9.21 on Mu-type opioid receptor [2], 7.44 in test [10] and 7.47 in [11]. For the same compound, the results for the Selectivity in test [4] and in [5] were 59 and 55, respectively. Besides, the values for the pIC50 (in test [6]; on Mu-type opioid receptor [7]) were 7.20 and 7.75, respectively. For the same compound, the median effective dose (ED50) with Mus musculus [8] stood at 0.037 µmol/kg. Besides, in the test with Mus musculus [9], the AD50 turned out to be 35 nmol/kg.
In turn, `CN1CC[C@]23c4c5ccc(O)c4O[C@H]2[C@@H](O)C=C[C@H]3[C@H]1C5` [MORPHINE] registered an ED50 with Mus musculus [8] of 7.62 µmol/kg. This compound also returned an AD50 in the test with Mus musculus [9] of 6690 nmol/kg.
Take `CN1CC[C@]23c4c5ccc(O)c4O[C@@]2(C)C(=O)CC[C@@]3(OCc2ccccc2)[C@H]1C5`: the Ratio in the test filed under Mus musculus [1] was 1.1; in test [3] it was 4.6. The pKi at Mu-type opioid receptor [2] is 9.74; in [10] it was 8.44; in test [11], 8.61. The Selectivity in test [4] amounted to 20; in [5] it was 14. Further, the results for the pIC50 (in test [6]; on Mu-type opioid receptor [7]) were 8.64 and 9.30, respectively. The compound also returned an ED50 in the test with Mus musculus [8] of 0.074 µmol/kg. Besides, the AD50 with Mus musculus [9] was 65 nmol/kg.
Consider `CN1CC[C@]23c4c5ccc(O)c4O[C@H]2C(=O)CC[C@@]3(OCc2cccc3ccccc23)[C@H]1C5`, for which the Ratio was 0.8 in the test listed under Mus musculus [1] and 0.9 in test [3]. Further, the pKi on Mu-type opioid receptor [2] was 9.74; in test [10], 8.53; in test [11], 9.04. Moreover, the Selectivity amounted to 16 in test [4] and 5.1 in [5]. In addition, the pIC50 in test [6] is 9.10; at Mu-type opioid receptor [7], 9.05. This compound also gave an ED50 in the test with Mus musculus [8] of 0.0118 µmol/kg. This compound also returned an AD50 with Mus musculus [9] of 14.4 nmol/kg.
Take `CN1CC[C@]23c4c5ccc(O)c4O[C@H]2C(=O)CC[C@@]3(OCc2c(Cl)cccc2Cl)[C@H]1C5`: the Ratio in the test filed under Mus musculus [1] is reported as 1.5; in [3], 0.2. Further, the negative logarithm of the Ki (pKi) at Mu-type opioid receptor [2] is 7.99; in test [10], 6.82; in test [11], 7.48. Besides, the values for the Selectivity in [4] and in test [5] were 15 and 3.2, respectively. In addition, the negative logarithm of the IC50 (pIC50) in test [6] is 6.68; at Mu-type opioid receptor [7] it was 6.00. In the test with Mus musculus [8], this compound gave an ED50 of 2.49 µmol/kg. For the same compound, in the test on Mus musculus [9], the AD50 was 1640 nmol/kg.
For `CN1CC[C@]23c4c5ccc(O)c4O[C@H]2C(=O)CC[C@@]3(OCc2ccccc2)[C@H]1C5`, the values for the Ratio (in the test listed under Mus musculus [1]; in [3]) were 2.8 and 1.7, respectively. In addition, the pKi was 9.92 at Mu-type opioid receptor [2], 8.67 in [10] and 8.93 in test [11]. Besides, the values for the Selectivity in test [4] and in test [5] were 18 and 10, respectively. For the same compound, the pIC50 in test [6] is 8.82; on Mu-type opioid receptor [7], 9.05. It took a dose of 0.027 µmol/kg to reach the 50% effect level with Mus musculus [8] (ED50). The compound also yielded an AD50 in the test with Mus musculus [9] of 9.6 nmol/kg.
Take `CO[C@@]12CCC(=O)[C@@H]3Oc4c(O)ccc5c4[C@@]31CCN(C)[C@@H]2C5`: the figures for the pIC50 (in test [6]; at Mu-type opioid receptor [7]) were 7.52 and 8.70, respectively. The ED50 with Mus musculus [8] was 0.022 µmol/kg. This compound had an AD50 with Mus musculus [9] of 53 nmol/kg. The compound further had a pKi in test [10] of 8.32.
On to `CO[C@@]12CCC(=O)[C@]3(C)Oc4c(O)ccc5c4[C@@]31CCN(C)[C@@H]2C5`, for which the pKi at Mu-type opioid receptor [2] was 9.82; in [10], 7.88; in [11], 7.60. Moreover, the Ratio in test [3] came to 4. For the same compound, the Selectivity in [4] was determined as 89; in [5], 168. Also, the negative logarithm of the IC50 (pIC50) is 7.61 in [6] and 8.21 on Mu-type opioid receptor [7]. Further, the AD50 with Mus musculus [9] amounted to 280 nmol/kg.
